Calls of active or inactive are those of the source. The rule behind the calls is not given here.
How the values were obtained:
[1] = Vasoconstriction of human coronary artery; format: functional, tissue-based
Rattus norvegicus [2] = test: Toxicity in Sprague-Dawley rat assessed as nasal irritation at 75 mg/mL administered intranasally for 7 days; format: organism-based; conditions: in vivo, inhaled_or_intranasal, 168 h
Procedure, shortened: (§1)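 Seven-day rat intranasal irritancy study. Dosing at 75 or 175 mg/mL, 12.5 µL/nostril in succinate buffer, giving total doses of 1.875 mg and 4.375 mg. Nasal cavity and respiratory epithelium were examined histologically.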

Rattus norvegicus [3] = test: Toxicity in Sprague-Dawley rat assessed as nasal irritation at 175 mg/mL administered intranasally for 7 days; format: organism-based; conditions: in vivo, inhaled_or_intranasal, 168 h; procedure, shortened: as §1
[4] = target: T1, Calcitonin gene-related peptide type 1 receptor (Homo sapiens, UniProt O60894+Q16602); test: Antagonist activity at human CGRP receptor
T1 sequence (Q16602 whole entry, one chain of several): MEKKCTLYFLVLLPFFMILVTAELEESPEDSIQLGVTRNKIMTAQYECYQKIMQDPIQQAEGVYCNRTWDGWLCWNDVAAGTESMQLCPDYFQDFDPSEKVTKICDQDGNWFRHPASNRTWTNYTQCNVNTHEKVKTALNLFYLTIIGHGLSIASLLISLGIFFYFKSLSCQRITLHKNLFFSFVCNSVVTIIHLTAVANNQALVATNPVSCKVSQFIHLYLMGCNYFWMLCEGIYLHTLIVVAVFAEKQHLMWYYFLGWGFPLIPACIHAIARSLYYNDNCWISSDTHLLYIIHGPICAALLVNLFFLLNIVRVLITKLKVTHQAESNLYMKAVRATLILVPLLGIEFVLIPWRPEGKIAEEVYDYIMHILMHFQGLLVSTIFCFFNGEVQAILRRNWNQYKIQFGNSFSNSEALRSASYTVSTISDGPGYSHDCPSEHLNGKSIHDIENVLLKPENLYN

Callithrix jacchus [5] = test: Inhibition of human alphaCGRP-induced increase in facial blood flow in marmoset at 0.03 mg/kg, sc administered 30 mins after human alphaCGRP-challenge measured 105 mins post-dose by laser Doppler flowmetric analysis relative to control; format: functional; conditions: route subcutaneous
Procedure, shortened: (§2)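 Anesthetized marmosets received four IV hαCGRP challenges (10 μg/kg) at 45 min intervals (-30, 15, 60, 105 min) to raise facial blood flow, monitored by laser Doppler. Antagonist given SC at 0 min. The first challenge is the pre-dose vehicle baseline, and inhibition at each post-dose challenge is expressed against it.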

[6] = Tmax in intranasally dosed New Zealand White rabbit; format: ADME, organism-based, Oryctolagus cuniculus; conditions: in vivo, inhaled or intranasal
Procedure, shortened: (§3)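 Intranasal dosing in rabbit with 10 to 100 mg/mL dosing solutions, then plasma sampling from 5 min to 24 h. Reported values are Cmax, Tmax, and absolute bioavailability for each dosing-solution concentration.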

Cytochrome P450 2D6 = Cytochrome P450 2D6 (Homo sapiens, UniProt P10635); test: Inhibition of CYP2D6 (unknown origin) expressed in baculovirus-infected insect cell microsomes assessed as 3-[2-(N,N-diethyl-N-methylamino)ethyl]-7-methoxy-4-methylcoumarin conversion to 3-[2-(N,N-diethylamino)ethyl]-7-hydroxy-4-methylcoumarin after 45 mins by fluorescence assay; format: ADME, Microsome
Sequence of Cytochrome P450 2D6 (P10635 whole entry): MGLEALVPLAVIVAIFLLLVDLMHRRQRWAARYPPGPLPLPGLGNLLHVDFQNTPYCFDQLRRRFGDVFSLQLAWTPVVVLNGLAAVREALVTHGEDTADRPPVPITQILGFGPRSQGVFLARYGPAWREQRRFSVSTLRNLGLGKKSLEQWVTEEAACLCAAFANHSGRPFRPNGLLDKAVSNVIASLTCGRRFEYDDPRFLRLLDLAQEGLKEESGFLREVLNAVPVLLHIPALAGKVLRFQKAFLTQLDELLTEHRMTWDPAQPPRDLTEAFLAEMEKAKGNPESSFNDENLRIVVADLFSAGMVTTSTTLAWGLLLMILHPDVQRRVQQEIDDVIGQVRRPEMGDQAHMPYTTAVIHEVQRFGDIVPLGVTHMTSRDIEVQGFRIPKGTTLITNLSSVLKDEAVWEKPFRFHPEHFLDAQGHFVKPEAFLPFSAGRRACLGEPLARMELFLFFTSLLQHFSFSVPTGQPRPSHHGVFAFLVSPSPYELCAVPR

[7] = Oral bioavailability in mouse; format: ADME, organism-based; conditions: in vivo
[8] = Permeability from apical to basolateral side of human Caco2 cells; format: ADME, cell-based; conditions: Caco-2, read-out: permeability
Cytochrome P450 2C9 = Cytochrome P450 2C9 (Homo sapiens, UniProt P11712); test: Inhibition of CYP2C9 (unknown origin) expressed in baculovirus-infected insect cell microsomes assessed as 7-methoxy-4-trifluoromethylcoumarin conversion to 7-hydroxy-4-trifluoromethylcoumarin after 45 mins by fluorescence assay; format: ADME, Microsome
Sequence of Cytochrome P450 2C9 (P11712 whole entry): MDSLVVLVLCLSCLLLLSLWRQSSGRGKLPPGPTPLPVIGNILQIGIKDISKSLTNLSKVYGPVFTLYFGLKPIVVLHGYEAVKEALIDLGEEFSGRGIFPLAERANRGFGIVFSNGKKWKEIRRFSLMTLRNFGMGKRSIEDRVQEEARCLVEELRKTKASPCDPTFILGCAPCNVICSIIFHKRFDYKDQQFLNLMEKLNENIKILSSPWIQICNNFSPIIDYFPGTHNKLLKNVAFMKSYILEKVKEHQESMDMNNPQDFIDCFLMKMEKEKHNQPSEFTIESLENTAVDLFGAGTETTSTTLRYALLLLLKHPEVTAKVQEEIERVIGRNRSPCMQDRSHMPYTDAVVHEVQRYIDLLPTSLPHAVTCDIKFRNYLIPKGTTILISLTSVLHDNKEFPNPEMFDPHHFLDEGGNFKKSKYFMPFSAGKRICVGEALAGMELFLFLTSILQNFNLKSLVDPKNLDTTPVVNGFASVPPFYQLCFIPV

[9] = Plasma concentration in marmoset at 0.03 mg/kg, sc measured 15 to 105 mins post-dose; format: ADME, organism-based, Callithrix jacchus; set-up: dose 0.03 mg/kg, route subcutaneous; conditions: in vivo
Procedure, shortened: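 Total plasma levels were measured in anesthetized marmosets given the antagonist SC at 0 min, sampled over the 15–105 min post-dose period. The animals also received repeated IV hαCGRP (10 μg/kg) challenges for the facial blood flow model.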

[10] = Reversal of CGRP-induced dilation of human intracranial arterial rings assessed as rightward shift of concentration-response curve after 30 mins by Schild plot analysis; format: functional; conditions: 0.5 h
Rattus norvegicus [11] = test: Toxicity in Sprague-Dawley rat assessed as ulceration of olfactory epithelium at 175 mg/mL administered intranasally for 7 days; format: organism-based; conditions: in vivo, inhaled_or_intranasal, 168 h; procedure, shortened: as §1
Homo sapiens [12] = species on record: Homo sapiens; test: Selectivity ratio for human CGRP receptor over adrenomedullin receptor-1 (unknown origin)
[13] = Vasoconstriction of human coronary artery up to 10 uM; format: functional, tissue-based
Rattus norvegicus [14] = test: Toxicity in Sprague-Dawley rat assessed as inflammation of olfactory epithelium at 175 mg/mL administered intranasally for 7 days; format: organism-based; conditions: in vivo, inhaled_or_intranasal, 168 h; procedure, shortened: as §1
[15] = Chemical degradation in succinate buffer at 40 mg/mL after 3 months at pH 6
[16] = Oral bioavailability in cynomolgus monkey; format: ADME, organism-based, Macaca fascicularis; conditions: in vivo
Cytochrome P450 1A2 = target: T2, Cytochrome P450 1A2 (Homo sapiens, UniProt P05177); test: Inhibition of CYP1A2 (unknown origin) expressed in baculovirus-infected insect cell microsomes assessed as 3-cyano-7-ethoxycoumarin conversion to 7-hydroxy-3-cyanocoumarin after 45 mins by fluorescence assay; format: ADME, Microsome
T2 sequence (P05177 whole entry): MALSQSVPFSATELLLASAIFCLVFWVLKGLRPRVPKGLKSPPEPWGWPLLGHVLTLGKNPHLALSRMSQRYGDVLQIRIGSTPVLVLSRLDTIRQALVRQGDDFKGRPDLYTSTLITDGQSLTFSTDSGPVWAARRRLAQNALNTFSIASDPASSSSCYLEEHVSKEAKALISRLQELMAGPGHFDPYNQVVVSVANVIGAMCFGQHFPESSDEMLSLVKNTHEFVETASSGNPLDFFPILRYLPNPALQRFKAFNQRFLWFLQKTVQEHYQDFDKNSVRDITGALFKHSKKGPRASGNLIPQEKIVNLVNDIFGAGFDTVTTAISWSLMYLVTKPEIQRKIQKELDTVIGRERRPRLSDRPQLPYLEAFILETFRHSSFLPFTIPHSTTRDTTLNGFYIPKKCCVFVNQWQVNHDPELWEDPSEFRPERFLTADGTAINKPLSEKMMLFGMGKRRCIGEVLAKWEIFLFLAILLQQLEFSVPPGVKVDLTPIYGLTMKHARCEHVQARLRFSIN

Rattus norvegicus [17] = test: Toxicity in Sprague-Dawley rat assessed as lesions in respiratory epithelium at => 75 mg/mL administered intranasally for 7 days; format: organism-based; conditions: in vivo, inhaled_or_intranasal, 168 h; procedure, shortened: as §1
[18] = Cmax in intranasally dosed New Zealand White rabbit; format: ADME, organism-based, Oryctolagus cuniculus; set-up: route nasal; conditions: in vivo, inhaled or intranasal; procedure, shortened: as §3
hERG [19] = target: T3, hERG (Homo sapiens, UniProt Q12809); test: Inhibition of human ERG at 30 uM relative to control
T3 sequence (Q12809 whole entry): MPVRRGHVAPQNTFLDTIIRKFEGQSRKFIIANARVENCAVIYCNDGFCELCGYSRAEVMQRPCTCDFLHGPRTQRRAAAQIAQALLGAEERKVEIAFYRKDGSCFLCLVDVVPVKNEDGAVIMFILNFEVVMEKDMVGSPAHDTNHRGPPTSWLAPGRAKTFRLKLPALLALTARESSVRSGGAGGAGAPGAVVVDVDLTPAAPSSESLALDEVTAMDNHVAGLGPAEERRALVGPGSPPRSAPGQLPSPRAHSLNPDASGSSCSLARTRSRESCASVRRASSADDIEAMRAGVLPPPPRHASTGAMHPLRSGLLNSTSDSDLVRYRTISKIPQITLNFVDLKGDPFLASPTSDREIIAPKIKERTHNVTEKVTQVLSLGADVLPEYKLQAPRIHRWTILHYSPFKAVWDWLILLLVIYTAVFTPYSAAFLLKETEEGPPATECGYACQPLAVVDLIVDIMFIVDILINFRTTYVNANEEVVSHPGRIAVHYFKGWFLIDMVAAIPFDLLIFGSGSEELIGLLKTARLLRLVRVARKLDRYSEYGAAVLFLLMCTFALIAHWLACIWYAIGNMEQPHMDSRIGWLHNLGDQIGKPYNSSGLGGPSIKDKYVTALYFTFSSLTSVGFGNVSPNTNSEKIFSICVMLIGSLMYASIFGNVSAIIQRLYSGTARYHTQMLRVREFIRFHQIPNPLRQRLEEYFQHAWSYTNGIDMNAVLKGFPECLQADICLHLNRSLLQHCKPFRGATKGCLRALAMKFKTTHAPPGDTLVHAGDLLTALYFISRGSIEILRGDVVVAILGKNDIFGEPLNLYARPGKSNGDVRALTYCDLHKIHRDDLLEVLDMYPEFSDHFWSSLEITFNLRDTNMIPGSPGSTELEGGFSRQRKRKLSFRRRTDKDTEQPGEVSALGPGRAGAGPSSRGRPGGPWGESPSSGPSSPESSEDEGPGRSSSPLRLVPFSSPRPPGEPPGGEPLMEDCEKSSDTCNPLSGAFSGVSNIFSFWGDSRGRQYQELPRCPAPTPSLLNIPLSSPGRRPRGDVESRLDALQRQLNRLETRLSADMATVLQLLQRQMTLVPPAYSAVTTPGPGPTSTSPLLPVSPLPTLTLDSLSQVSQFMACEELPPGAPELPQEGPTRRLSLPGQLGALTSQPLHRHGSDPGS

[20] = Permeability of the compound by PAMPA; format: ADME
[21] = Oral bioavailability in intranasally dosed New Zealand White rabbit at 10 mg/mL; format: ADME, organism-based, Oryctolagus cuniculus; conditions: in vivo, other: intranasal; procedure, shortened: as §3
Homo sapiens [22] = species on record: Homo sapiens; test: Selectivity ratio for human CGRP receptor over amylin receptor-1 (unknown origin)
[23] = Fraction unbound in human plasma; format: ADME, cell-free
[24] = Subcutaneous bioavailability in sc dosed Sprague-Dawley rat; conditions: in vivo
[25] = Toxicity in sc dosed Sprague-Dawley rat after 10 days; format: organism-based; conditions: in vivo
Procedure, shortened: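 Rats were dosed subcutaneously once daily for 10 days at 0.3, 3, 10 and 30 mg/kg/day and assessed for tolerability and signs of systemic toxicity.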

Rattus norvegicus [26] = test: Toxicity in Sprague-Dawley rat assessed as erosion of olfactory epithelium at 175 mg/mL administered intranasally for 7 days; format: organism-based; conditions: in vivo, inhaled_or_intranasal, 168 h; procedure, shortened: as §1
Rattus norvegicus [27] = test: Toxicity in Sprague-Dawley rat assessed as lesions in nasal olfactory epithelium at => 75 mg/mL administered intranasally for 7 days; format: organism-based; conditions: in vivo, inhaled_or_intranasal, 168 h; procedure, shortened: as §1
Cytochrome P450 3A4 [28] = target: T4, Cytochrome P450 3A4 (Homo sapiens, UniProt P08684); test: Inhibition of CYP3A4 (unknown origin) expressed in baculovirus-infected insect cell microsomes assessed as benzoylresorufin conversion to resorufin metabolites after 45 mins by fluorescence assay; format: ADME, Microsome
T4 sequence (P08684 whole entry): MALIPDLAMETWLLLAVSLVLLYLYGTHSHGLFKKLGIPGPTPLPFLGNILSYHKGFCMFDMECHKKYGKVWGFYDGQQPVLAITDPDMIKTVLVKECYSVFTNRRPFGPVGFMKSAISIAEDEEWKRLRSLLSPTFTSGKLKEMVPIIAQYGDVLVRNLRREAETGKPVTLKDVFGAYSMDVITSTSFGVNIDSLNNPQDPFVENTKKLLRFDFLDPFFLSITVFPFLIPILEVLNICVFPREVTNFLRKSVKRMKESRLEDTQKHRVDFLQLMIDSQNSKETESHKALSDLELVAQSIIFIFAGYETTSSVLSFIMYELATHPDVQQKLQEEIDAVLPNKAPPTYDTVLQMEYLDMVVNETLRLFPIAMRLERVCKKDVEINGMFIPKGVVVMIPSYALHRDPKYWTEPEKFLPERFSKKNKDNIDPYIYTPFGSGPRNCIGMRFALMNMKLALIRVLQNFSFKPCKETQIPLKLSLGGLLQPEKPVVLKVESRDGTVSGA

Homo sapiens [29] = species on record: Homo sapiens; test: Selectivity ratio for human CGRP receptor over adrenomedullin receptor-2 (unknown origin)
[30] = Reversal of CGRP-induced dilation of human intracranial arterial rings; format: functional
Procedure, shortened: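 Ex vivo reversal protocol: vessels fully dilated with CGRP, then cumulative addition of antagonist in a 3-point concentration-response. EC50 (concentration giving 50% reversal) estimated by best fit, n = 4 vessels per compound.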

Homo sapiens [31] = species on record: Homo sapiens; test: Selectivity ratio for human CGRP receptor over amylin receptor-3 (unknown origin)
Homo sapiens [32] = species on record: Homo sapiens; test: Selectivity ratio for human CGRP receptor over human calcitonin receptor
Rattus norvegicus [33] = test: Toxicity in Sprague-Dawley rat assessed as single cell necrosis of respiratory epithelium at 175 mg/mL administered intranasally for 7 days; format: organism-based; conditions: in vivo, inhaled_or_intranasal, 168 h; procedure, shortened: as §1
Callithrix jacchus [34] = test: Inhibition of human alphaCGRP-induced increase in facial blood flow in marmoset at 0.03 mg/kg, sc administered 30 mins after human alphaCGRP-challenge measured 15 mins post-dose by laser Doppler flowmetric analysis relative to control; format: functional; conditions: route subcutaneous; procedure, shortened: as §2
[35] = target: Calcitonin gene-related peptide type 1 receptor (Homo sapiens) (UniProt Q16602); test: (§4) Displacement of [125I]-CGRP from CGRP receptor in human SK-N-MC cell membranes after 2 hrs by scintillation counting analysis
Sequence of Calcitonin gene-related peptide type 1 receptor (Homo sapiens) (Q16602 whole entry): as the sequence (Q16602 whole entry, one chain of several) above

[36] = target: T1, Calcitonin gene-related peptide type 1 receptor; test: as §4
Cytochrome P450 2C19 = Cytochrome P450 2C19 (Homo sapiens, UniProt P33261); test: Inhibition of CYP2C19 (unknown origin) expressed in baculovirus-infected insect cell microsomes assessed as 3-cyano-7-ethoxycoumarin conversion to 7-hydroxy-3-cyanocoumarin after 45 mins by fluorescence assay; format: ADME, Microsome
Sequence of Cytochrome P450 2C19 (P33261 whole entry): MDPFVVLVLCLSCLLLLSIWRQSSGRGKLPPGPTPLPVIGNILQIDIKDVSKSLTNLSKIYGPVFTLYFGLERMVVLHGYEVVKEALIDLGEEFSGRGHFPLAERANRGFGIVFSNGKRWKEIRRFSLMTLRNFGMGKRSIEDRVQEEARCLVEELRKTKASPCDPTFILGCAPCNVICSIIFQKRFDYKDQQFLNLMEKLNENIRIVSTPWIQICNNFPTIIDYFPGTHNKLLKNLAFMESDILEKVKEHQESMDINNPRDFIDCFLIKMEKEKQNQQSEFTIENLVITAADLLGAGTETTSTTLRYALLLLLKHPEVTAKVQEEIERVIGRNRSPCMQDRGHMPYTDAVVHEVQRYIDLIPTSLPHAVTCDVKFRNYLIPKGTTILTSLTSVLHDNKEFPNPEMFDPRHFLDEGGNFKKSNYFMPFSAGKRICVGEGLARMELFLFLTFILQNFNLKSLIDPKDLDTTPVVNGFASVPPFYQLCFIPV

[37] = target: Calcitonin gene-related peptide type 1 receptor (Homo sapiens) (UniProt Q16602); test: Antagonist activity at CGRP receptor in human SK-N-MC cell membranes assessed as inhibition of CGRP-stimulated cAMP production; format: functional, cell-based
[38] = Permeability from basolateral to apical side of human Caco2 cells; format: ADME, cell-based; conditions: Caco-2, read-out: permeability
Callithrix jacchus [39] = test: Inhibition of human alphaCGRP-induced increase in facial blood flow in marmoset at 0.03 mg/kg, sc administered 30 mins after human alphaCGRP-challenge measured 60 mins post-dose by laser Doppler flowmetric analysis relative to control; format: functional; conditions: route subcutaneous; procedure, shortened: as §2
[40] = Oral bioavailability in intranasally dosed New Zealand White rabbit at 100 mg/mL; format: ADME, organism-based, Oryctolagus cuniculus; conditions: in vivo, other: intranasal; procedure, shortened: as §3
[41] = Aqueous solubility of the compound; format: physicochemical; conditions: buffer
Procedure, shortened: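 Aqueous solubility of crystalline material, determined at pH 8.5 and at lower pH.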

Rattus norvegicus [42] = test: Toxicity in Sprague-Dawley rat assessed as neutrophilic inflammation of respiratory epithelium at 175 mg/mL administered intranasally for 7 days; format: organism-based; conditions: in vivo, inhaled_or_intranasal, 168 h; procedure, shortened: as §1
hERG [43] = target: T3, hERG; test: Inhibition of human ERG at 10 uM relative to control
Cytochrome P450 3A4 [44] = target: T4, Cytochrome P450 3A4; test: Inhibition of CYP3A4 (unknown origin) expressed in baculovirus-infected insect cell microsomes assessed as 7-benzyloxy-4-trifluoromethylcoumarin conversion to 7-hydroxy-4-trifluoromethylcoumarin after 20 mins by fluorescence assay; format: ADME, Microsome
[45] = Plasma concentration in intranasally dosed New Zealand White rabbit after 5 mins; format: ADME, organism-based, Oryctolagus cuniculus; conditions: inhaled or intranasal; procedure, shortened: as §3

Structure (SMILES): CNS(=O)(=O)Cc1ccc2[nH]cc(CCN(C)C)c2c1
- Activity [1]: Dose-dependent effect
- EC50 [1]: 280 nM

Structure (SMILES): Cc1cc(C[C@@H](NC(=O)N2CCC(N3Cc4cccc(F)c4NC3=O)CC2)C(=O)N2CCC(N3CCCCC3)CC2)cc2cn[nH]c12
- Activity (Rattus norvegicus [2]): Toxic
- Activity (Rattus norvegicus [3]): Toxic

Structure (SMILES): O=C(CN1C(=O)C2(CCCC2)NC[C@H]1c1cc(F)cc(F)c1)Nc1ccc2c(c1)C[C@@]1(C2)C(=O)Nc2ncccc21 [MK3207]
- Ki [4]: 0.021 nM

Structure (SMILES): Cc1cc(C[C@@H](NC(=O)N2CCC(c3cc4ccccc4[nH]c3=O)CC2)C(=O)N2CCN(C3CCN(C)CC3)CC2)cc2cn[nH]c12 [ZAVEGEPANT]
- inhibition in vivo at 0.03 mg/kg (Callithrix jacchus [5]): 70%
- Activity (Rattus norvegicus [2]): Non-toxic
- Tmax [6]: 15 min
- IC50 (Cytochrome P450 2D6): > 40000 nM
- bioavailability [7]: 1.4%
- Papp A→B [8]: 1.6 ×10⁻⁶ cm/s
- IC50 (Cytochrome P450 2C9): > 40000 nM
- concentration [9]: 25 nM
- Kb [10]: 0.091 nM
- Activity (Rattus norvegicus [11]): Toxic
- Selectivity ratio (Homo sapiens [12]): > 10000
- Activity [13]: inactive
- Activity (Rattus norvegicus [14]): Toxic
- Degradation % at 2191.5 h, 40 mg/mL [15]: 0.3%
- Activity (Rattus norvegicus [3]): Non-toxic
- bioavailability [16]: 0.3%
- IC50 (Cytochrome P450 1A2): > 40000 nM
- Activity (Rattus norvegicus [17]): Toxic
- Cmax [18]: 120 nM
- inhibition at 30 µM (hERG [19]): 22%
- permeability [20]: impermeable
- bioavailability [21]: 13%
- Selectivity ratio (Homo sapiens [22]): > 10000
- fraction unbound [23]: 0.37
- bioavailability [24]: 82%
- MTD at 240 h [25]: 30 mg/kg/day
- Activity (Rattus norvegicus [26]): Toxic
- Activity (Rattus norvegicus [27]): Toxic
- IC50 (Cytochrome P450 3A4 [28]): 24000 nM
- Selectivity ratio (Homo sapiens [29]): > 10000
- EC50 [30]: 0.88 nM
- Selectivity ratio (Homo sapiens [31]): > 10000
- Selectivity ratio (Homo sapiens [32]): > 10000
- Activity (Rattus norvegicus [33]): Toxic
- inhibition in vivo at 0.03 mg/kg (Callithrix jacchus [34]): 48%
- inhibition [35]: Dose-dependent effect
- Ki [36]: 0.023 nM
- IC50 (Cytochrome P450 2C19): > 40000 nM
- Kb [37]: 0.022 nM
- Papp B→A [38]: 1.6 ×10⁻⁶ cm/s
- inhibition in vivo at 0.03 mg/kg (Callithrix jacchus [39]): 80%
- bioavailability [40]: 30%
- solubility [41]: > 300 mg/mL
- Activity (Rattus norvegicus [42]): Toxic
- inhibition at 10 µM (hERG [43]): 9.5%
- IC50 (Cytochrome P450 3A4 [44]): > 40000 nM
- concentration at 5 min [45]: > 10 nM

— ChEMBL document CHEMBL2396632 (Bioorg Med Chem Lett, 2013)
